Laboratory results as given in publication PMC4608253 (Journal of chromatography. B, Analytical technologies in …, 2015).
Read-outs that look alike come from different tables or passages of the source.

Key:
[1] = in vivo; assay type: in vivo, A/J mice; settings: for concentration in the PK study: oral XCHT 500 mg/kg; for detected in the blood: mice, oral XCHT extract 0.5 g/kg
[2] = assay type: physicochemical, mice; settings: for Accuracy (RE, %) 25°C for 6 h / Accuracy (RE, %) Frozen for 30 days: stability in mice plasma/blood QC sample; for Accuracy (RE, %) Frozen for 30 days: −80°C; for Accuracy (RE, %) 4°C for 24 h: stability, extracted QC sample in auto-sampler
How it was run: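 Blank mouse blood spiked with analytes and vitamin C, then extracted with methanol containing daidzein internal standard (0.5 μM) by 1 min vortex. Spun at 20,000 × g for 15 min and dried under air. Three replicates per QC level were held unextracted at 25°C for 6 h, at −80°C for 30 days, or extracted in the 4°C autosampler for 24 h. Analysed by UPLC-MS/MS (C18, formic acid/acetonitrile, positive MRM); accuracy as RE.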

[3] = male A/J mouse, oral XCHT extract 500 mg/kg, blood, mean±SD, n=6
[4] = male A/J mouse, oral XCHT extract 500 mg/kg, blood, median (min~max), n=6
[5] = male, A/J, mouse, whole blood, po, 500 mg/kg

SMILES	Accuracy (RE, %) 25°C for 6 h ([2]; spiked concentration 6.25)	Accuracy (RE, %) 25°C for 6 h ([2]; spiked concentration 50)	Accuracy (RE, %) Frozen for 30 days ([2]; spiked concentration 6.25)	Accuracy (RE, %) Frozen for 30 days ([2]; spiked concentration 50)	Accuracy (RE, %) 4°C for 24 h ([2]; spiked concentration 6.25)	Accuracy (RE, %) 4°C for 24 h ([2]; spiked concentration 50)	AUC0-∞ [1, 3]	AUC(0-t) [1, 3]	Cmax [1, 3]	t1/2 [1, 3]	Tmax [1, 4]	detected in the blood [1]	Accuracy (RE, %) 25°C for 6 h ([2]; spiked concentration 62.5)	Accuracy (RE, %) 25°C for 6 h ([2]; spiked concentration 500)	Accuracy (RE, %) Frozen for 30 days ([2]; spiked concentration 62.5)	Accuracy (RE, %) Frozen for 30 days ([2]; spiked concentration 500)	Accuracy (RE, %) 4°C for 24 h ([2]; spiked concentration 62.5)	Accuracy (RE, %) 4°C for 24 h ([2]; spiked concentration 500)	further results
C[C@H]1O[C@@H](O[C@H]2CC[C@@]3(C)[C@@H](CC[C@]4(C)[C@@H]3C=C[C@]35OC[C@@]6(CCC(C)(C)C[C@H]63)[C@@H](O)C[C@]54C)[C@]2(C)CO)[C@H](O)[C@@H](O[C@@H]2O[C@H](CO)[C@@H](O)[C@H](O)[C@H]2O)[C@H]1O [SSa, saikosaponin a]	−1.5%	7.4%	10.8%	12.1%	12%	10.6%	–	–	–	–	–	–	–	–	–	–	–	–	concentration in the PK study ([1]; A/J mice, blood, time 5 min): 0.69±0.26; concentration in the PK study ([1]; A/J mice, blood, time 15 min): 1.17±0.88; concentration in the PK study ([1]; A/J mice, blood, time 30 min): 1.02±0.75; concentration in the PK study ([1]; A/J mice, blood, time 60 min): 1.15±0.77; concentration in the PK study ([1]; A/J mice, blood, time 120 min): 0.85±0.51; Accuracy (RE, %) 25°C for 6 h ([2]; spiked concentration 0.39): 0.7%; Accuracy (RE, %) Frozen for 30 days ([2]; spiked concentration 0.39): −6.7%; Accuracy (RE, %) 4°C for 24 h ([2]; spiked concentration 0.39): −7.4%
C[C@H]1O[C@@H](O[C@H]2CC[C@@]3(C)[C@@H](CC[C@]4(C)[C@@H]3C=C[C@]35OC[C@@]6(CCC(C)(C)C[C@H]63)[C@H](O)C[C@]54C)[C@]2(C)CO)[C@H](O)[C@@H](O[C@@H]2O[C@H](CO)[C@@H](O)[C@H](O)[C@H]2O)[C@H]1O [SSd, saikosaponin d]	−13.0%	2.4%	12.5%	15.0%	13.1%	14.5%	0.02584 ± 0.0185 µM·h	0.02584 ± 0.0185 µM·h	3.42 ± 0.74 nM	12.18 ± 5.32 h	0.50 (0.125~0.5) h	detected	–	–	–	–	–	–	Accuracy (RE, %) 25°C for 6 h ([2]; spiked concentration 0.049): 6.8%; Accuracy (RE, %) Frozen for 30 days ([2]; spiked concentration 0.049): 8.7%; Accuracy (RE, %) 4°C for 24 h ([2]; spiked concentration 0.049): −19%
COc1c(O)cc(O)c2c(=O)cc(-c3ccccc3)oc12 [Wogonin, wogonin]	–	–	–	–	–	–	–	–	–	–	–	–	9.5%	3.1%	15%	10.3%	14.8%	13.5%	Tmax ([1]; male, A/J, mouse, whole blood, po, 0.5 g/kg): 0.17 ± 0.09 h; AUC(0-inf) [1, 5]: 0.116 ± 0.0822 µM·h; AUC(0-t) [1, 5]: 0.11 ± 0.0878 µM·h; Cmax [1, 5]: 18.8 ± 6.27 nM; Tmax [1, 5]: 0.167 h; half-life [1, 5]: 6.16 ± 4.85 h; Accuracy (RE, %) 25°C for 6 h ([2]; spiked concentration 3.9): 11.4%; Accuracy (RE, %) Frozen for 30 days ([2]; spiked concentration 3.9): 8.4%; Accuracy (RE, %) 4°C for 24 h ([2]; spiked concentration 3.9): 9.2%
COc1c(O[C@@H]2O[C@H](C(=O)O)[C@@H](O)[C@H](O)[C@H]2O)cc(O)c2c(=O)cc(-c3ccccc3)oc12 [Wogonoside, wogonoside]	–	–	–	–	–	–	1.55574 ± 0.12091 µM·h	1.44654 ± 0.33091 µM·h	174 ± 42.1 nM	4.77 ± 1.24 h	1.625 (0.083~3) h	detected	8.5%	1.4%	10.1%	11.2%	15.1%	12.6%	Tmax ([1]; mean±SD, A/J mice, oral XCHT 0.5 g/kg): 1.58 ± 1.63 h; Accuracy (RE, %) 25°C for 6 h ([2]; spiked concentration 0.488): 14.1%; Accuracy (RE, %) Frozen for 30 days ([2]; spiked concentration 0.488): −10.9%; Accuracy (RE, %) 4°C for 24 h ([2]; spiked concentration 0.488): 2.3%
